Xi reactivation: activators of inactive X chromosome reactivation, primary screen, imaging, XiGFP fibroblasts, GFP high-content imaging, set 2; activation, % at 7.58 µM; 360,000 compounds, 0.055% hits; XiGFP mouse fibroblasts, % GFP-positive cells imaging, 3 d; cells co-treated with 5-aza-dC sensitizer; scaled so ellipticine positive control = 100%;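 active = mean normalized replicate activation at least 10% and every replicate at or above 10%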;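 also: 0% = median of on-plate neutral control wells and 100% = ellipticine 6 µM median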
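material = 68-5-11 XiGFP fibroblast line | medium = DMEM plus 5-aza-dC sensitizer | schedule = 3 days compound exposure | benchmarks = positive control ellipticine, 6 µM final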
DENV2 CPE rescue: inhibitors of DENV2 cytopathic effect, primary screen, cell-based, plate reader, single concentration. DENV2-infected cells, cytopathic effect rescue. CPE inhibition, % at 9.99 µM. 350,000 compounds, 1.7% hits; in the data active = CPE inhibition above about 20%, passing the limit was not always enough; tested in BHK-21 cells;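 also: 0% = median of neutral control wells and 100% = median of positive control wells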
E-selectin induc: E-selectin induction in HUVECs, primary screen, imaging, HUVEC, immunofluorescence imaging, single point; 260,000 compounds, 0.37% hits; normalized: neutral wells 0, TNF-alpha wells 100; P16581; activation, % at 7.58 µM;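 active = mean E-selectin-positive cell signal at least 10% of the positive control, reached in at least 60% of replicates, without over 20% cell loss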
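Assay system: HUVEC, human umbilical vein endothelial cells / Amount: 3,000 HUVEC/well / Controls: TNF-alpha positive control, DMSO neutral control / Compound dosing: single concentration / Medium: EGM-2 over gelatin coat / Evaluation: percent E-selectin-positive cells / Signal: immunofluorescence imaging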
FGF22 binding: binders of human FGF22 protein, primary screen, FGF22 synaptogenesis inhibitor project, biophysical, thermal shift, single point; Fibroblast growth factor 22 (Homo sapiens), Q9HCT0; recombinant FGF22 thermal shift, SYPRO orange fluorescence; percent of sucrose octasulfate shift, DMSO zero; activity (Tm shift, normalised), % at 9.99 µM; 340,000 compounds, 1.5% hits; AID 651658, 2012;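 active = mean Tm shift, scaled 0 neutral to 100 positive control, at about 1.3% or above, every replicate too, limit read from the data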
Target sequence (Q9HCT0 whole entry, looked up): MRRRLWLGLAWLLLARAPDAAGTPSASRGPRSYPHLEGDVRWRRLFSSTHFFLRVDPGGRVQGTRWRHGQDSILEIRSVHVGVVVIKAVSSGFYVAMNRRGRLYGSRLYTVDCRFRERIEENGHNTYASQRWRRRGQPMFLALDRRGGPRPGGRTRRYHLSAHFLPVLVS
PglD DTNB: C. jejuni PglD acetyltransferase inhibitors, primary screen, biochemical, DTNB colorimetric, single point | purified PglD enzyme, DTNB colorimetric CoA detection | 360,000 compounds, 0.098% hits | UDP-N-acetylbacillosamine N-acetyltransferase PglD (Campylobacter jejuni) | inhibition, % at 12.5 µM; in the data active = inhibition above about 16%, passing the limit was not always enough
Statin myotox sup: suppressors of statin myotoxicity in C2C12 myotubes, primary screen, cell-based, single point, plate reader; C2C12 myotubes + simvastatin, ATP luminescence, 48 h; scaled: DMSO 0, geranylgeraniol control 100; rescue of ATP level, % at 7.49 µM; 330,000 compounds, 0.78% hits;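 active = mean ATP rescue above about 67%, or every replicate alone reaching that limit, limit read from the data, passing the limit was not always enough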;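 also: myotubes were challenged with 10 µM simvastatin during compound exposure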
Starred values were filed as active, the others as inactive; u = inconclusive; x = no result shown. This is a sample that favours compounds with a hit; in the whole collection about 3.3% have one here.

SMILES	Xi reactivation	DENV2 CPE rescue	E-selectin induc	FGF22 binding	PglD DTNB	Statin myotox sup
C[C@H](CO)N1C[C@H](C)[C@@H](CN(C)Cc2ccc(Cl)c(Cl)c2)OCCCC[C@H](C)Oc2ccc(NS(=O)(=O)c3ccc(F)cc3)cc2C1=O	0	3	0	0	4	x
C/C=C/c1ccc2c(c1)O[C@@H](CN(C)C(=O)NC1CCCCC1)[C@H](C)CN([C@@H](C)CO)S2(=O)=O	0	4	-4	0	0	-46
O=C(Nc1cccc(Cl)c1)Nc1sccc1-c1nc2ccccc2s1	0	63*	x	0	-5	x
O=C(c1cc2cc([N+](=O)[O-])ccc2oc1=O)N1CCOCC1	0	-1	0	43*	x	7
CC(=O)C1=C(O)C(=O)N(Cc2cccnc2)C1c1ccc(C(C)C)cc1 (stereo not given)	0	u	1	43*	3	9
N#C/C(=C/c1cccn1-c1cccc(C(=O)O)c1)c1ccc(Cl)cc1	0	1	x	44*	x	x
C/C(=N\NC(=O)c1sccc1C)c1cccnc1	0	-4	0	0	3	2
O=C(C[C@H]1C[C@H]2c3cc(NC(=O)NC4CCCCC4)ccc3O[C@H]2[C@H](CO)O1)NC1CCCC1	1	x	x	x	x	x
CCN(CC)S(=O)(=O)c1ccc2c(c1)nc(CCC(=O)OCC(=O)Nc1cc(OC)cc(OC)c1)n2C	0	-10	x	0	x	x
CC(C)C#Cc1cnc2c(c1)C(=O)N([C@@H](C)CO)C[C@@H](C)[C@@H](CN(C)Cc1ccccc1)O2	0	-2	2	0	-1	-3
COc1ccc(CN(C)C[C@H]2OCCCC[C@@H](C)Oc3ccc(NC(=O)CCC(F)(F)F)cc3C(=O)N([C@H](C)CO)C[C@@H]2C)cc1	0	8	0	0	-3	x
CCCN(C)C[C@H]1Oc2cc(C#Cc3cccc(F)c3)ccc2S(=O)(=O)N([C@H](C)CO)C[C@@H]1C	0	-3	-1	0	-1	-1
CSc1nc2c(c(=O)[nH]1)CCCC2	x	x	x	x	3	119*
C[C@H](C(=O)N(C)C[C@@H]1OCc2ccccc2-c2ccccc2C(=O)N([C@H](C)CO)C[C@@H]1C)c1ccccc1	-1	x	0	x	x	-13
O=C(Nc1ccc(-c2nnc3n2CCCCC3)cc1)c1cc2ccccc2o1	0	5	x	44*	x	x
Cc1c(C(Nc2ccccn2)c2ccc(Cl)cc2)c(=O)n(-c2ccccc2)n1C (stereo not given)	x	x	x	x	0	-6
OCCC1CN(Cc2nc3c(s2)CCCC3)CCN1CCc1ccccc1 (stereo not given)	0	7	x	44*	x	x
Oc1ccccc1/C=N/NC(=S)NCCc1ccccc1	0	15	0	0	1	-2
O=c1c2cnn(-c3ccc(F)cc3)c2ncn1Cc1ccccc1	x	x	x	x	-1	158*
O=[N+]([O-])c1ccc(Sc2cc[n+]([O-])c3ccccc23)c([N+](=O)[O-])c1	0	-3	0	x	-5	80*
COc1ccccc1C#Cc1ccc2c(c1)[C@H]1[C@H](CCN1C(=O)c1ccncc1)[C@H](CO)N2	x	36*	x	0	3	12
CCOc1ccc(NCc2cccn2-c2nnc(N3CCC(C(=O)NCCCN4C(C)CCCC4C)CC3)s2)cc1 (stereo not given)	0	5	x	0	-6	102*
CCCNC(=O)N(C)C[C@@H]1Oc2cc(C3=CCCCC3)ccc2S(=O)(=O)N([C@@H](C)CO)C[C@@H]1C	0	-6	0	0	-3	95*
O=C(Nc1cc(F)ccc1F)N1CC(=O)N2[C@H](C1)[C@@H](c1ccc(C#CC3CCCC3)cc1)[C@@H]2CO	0	4	1	x	x	x
Cc1noc(C)c1S(=O)(=O)Nc1cccc2c1O[C@@H](CN(C)Cc1ccc3c(c1)OCO3)[C@@H](C)CN([C@@H](C)CO)C2=O	-1	4	-11	0	0	25
C[C@@H]1CN([C@H](C)CO)C(=O)c2cc(NC(=O)Cc3ccccc3)ccc2O[C@@H]1CN(C)C(=O)Nc1ccc2c(c1)OCO2	0	5	-4	0	-2	20

Source: PubChem (Broad Institute)
